Blank lines part the entries; values can stand above or below the molecule they belong to.
Legend:
[1] = molecular target: Adenosine receptors; A1 & A3 (Homo sapiens) (UniProt P30542+P0DMS8); assay: Ratio of binding affinity of human A1 receptor to that of human A3 receptor; type: protein assay
Procedure, shortened: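 Ki ratio from displacement in CHO membranes, 6–8 concentrations, n=3-6, filtration counting. A1: 1 nM [3H]DPCPX, 50 μg protein, 120 min at 25 °C, nonspecific with 10 μM CHA. A3: 1 nM [3H]MRE3008-F20, 50 μg protein, Tris/10 mM MgCl2 pH 7.4, 120 min at 4 °C, nonspecific with 1 μM MRE3008-F20.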

[2] = molecular target: T1, Adenosine receptor A2a (Homo sapiens, UniProt P29274); assay: Displacement of [3H]-SCH- 58261 from human adenosine A2A receptor expressed in CHO cells; range 0.65-1.06; type: cell-based
Procedure, shortened: (§1)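 Membranes from CHO cells stably expressing human A2A receptor, grown in DMEM/F12 without nucleosides, resuspended in 50 mM Tris HCl, 10 mM MgCl2, pH 7.4; 50 μg protein/assay. Competition with [3H]SCH 58261 at 6–8 or more compound concentrations, 60 min at 25 °C; nonspecific binding with 50 μM NECA. Filtration on GF/B filters, scintillation counting; n=3-6.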

[3] = molecular target: Adenosine receptors; A2b & A3 (Homo sapiens) (UniProt P29275+P0DMS8); assay: Ratio of binding affinity of human A2B receptor to that of human A3 receptor; type: protein assay
Procedure, shortened: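 Ki ratio, n=3-6, 6–8 concentrations. A2B in HEK-293 membranes (20 μg): 40 nM [3H]DPCPX, 50 mM Tris HCl, 10 mM MgCl2, 1 mM EDTA, 0.1 mM benzamidine pH 7.4, 2 IU/mL adenosine deaminase, 60 min at 25 °C, nonspecific with 100 μM NECA. A3 in CHO membranes (50 μg): 1 nM [3H]MRE3008-F20, 120 min at 4 °C.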

[4] = molecular target: T2, Adenosine receptor A2b (Homo sapiens, UniProt P29275); assay: Displacement of [3H]-DPCPX from Adenosine A2b receptor expressed in CHO cells; range 8-18; type: cell-based; details: in the assay text read “HEK-293 cells” for “CHO cells”
T2 sequence (P29275 whole entry): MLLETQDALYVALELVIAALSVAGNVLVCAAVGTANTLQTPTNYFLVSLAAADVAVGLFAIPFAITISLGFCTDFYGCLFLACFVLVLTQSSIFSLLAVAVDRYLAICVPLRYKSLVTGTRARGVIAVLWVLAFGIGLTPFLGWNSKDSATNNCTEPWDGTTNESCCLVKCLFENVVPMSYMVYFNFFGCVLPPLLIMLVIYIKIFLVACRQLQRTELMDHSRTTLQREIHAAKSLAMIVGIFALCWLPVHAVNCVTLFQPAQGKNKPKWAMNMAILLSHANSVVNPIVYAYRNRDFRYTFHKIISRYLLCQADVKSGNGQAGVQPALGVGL
Procedure, shortened: (§2)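 Human recombinant A2B receptor was expressed in HEK-293 cell membranes (20 μg protein). Incubated with 40 nM [3H]DPCPX in 50 mM Tris HCl, 10 mM MgCl2, 1 mM EDTA, 0.1 mM benzamidine, pH 7.4, with 2 IU/mL adenosine deaminase, at least 6–8 test concentrations, 60 min, 25 °C. Nonspecific binding was taken with 100 μM NECA; n=3-6.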

[5] = molecular target: T3, Adenosine receptor A3 (Homo sapiens) (UniProt P0DMS8); assay: Percentage of blockade by 1 uM of the inhibition by 100 nM IB-MECA-inhibited cAMP accumulation in CHO cells expressing human adenosine A3 receptor.; type: functional, cell-based
T3 sequence (whole entry): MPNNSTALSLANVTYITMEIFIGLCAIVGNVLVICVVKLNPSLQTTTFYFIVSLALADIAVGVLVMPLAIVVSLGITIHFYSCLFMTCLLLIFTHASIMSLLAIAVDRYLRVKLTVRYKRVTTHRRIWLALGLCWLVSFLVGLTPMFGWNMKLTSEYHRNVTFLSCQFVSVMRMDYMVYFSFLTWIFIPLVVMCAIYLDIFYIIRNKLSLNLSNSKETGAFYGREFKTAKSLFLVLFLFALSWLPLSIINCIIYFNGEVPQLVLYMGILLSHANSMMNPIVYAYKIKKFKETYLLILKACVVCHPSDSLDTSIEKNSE
Procedure, shortened: (§3)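 CHO cells stably expressing human A3 receptor; membranes in 50 mM Tris HCl, 10 mM MgCl2, 1 mM EDTA pH 7.4 with 5 μM GTP, 0.5 mM […] and 2.0 IU/mL adenosine deaminase. Preincubated 10 min at 37 °C, then IB-MECA (100 nM) and/or antagonist with 1 mM ATP and 10 μM forskolin for 10 min. Boiled 2 min. cAMP read by [3H]cAMP competition with adrenal binding protein.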

[6] = molecular target: T4, Adenosine receptor A3 (Homo sapiens, UniProt P0DMS8); assay: Displacement of [3H]MRE3008-F20 from human adenosine A3 receptor expressed in CHO cells; range 691-952; type: cell-based
T4 sequence (P0DMS8 whole entry): T3 sequence (whole entry)

[7] = molecular target: T5, Adenosine receptor A1 (Homo sapiens, UniProt P30542); assay: Displacement of [3H]DPCPX from human adenosine A1 receptor expressed in CHO cells; range 4.72-6.23; type: cell-based
T5 sequence (P30542 whole entry): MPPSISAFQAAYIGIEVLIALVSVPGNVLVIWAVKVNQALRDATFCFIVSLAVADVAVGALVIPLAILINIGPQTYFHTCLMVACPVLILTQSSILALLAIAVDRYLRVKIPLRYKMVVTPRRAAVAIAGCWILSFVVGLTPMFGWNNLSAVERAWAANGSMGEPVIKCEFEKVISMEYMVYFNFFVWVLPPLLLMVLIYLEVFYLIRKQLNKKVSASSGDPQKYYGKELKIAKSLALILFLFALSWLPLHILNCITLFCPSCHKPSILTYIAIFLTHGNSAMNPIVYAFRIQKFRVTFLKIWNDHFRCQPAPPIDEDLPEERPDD

[8] = molecular target: T3, Adenosine receptor A3 (Homo sapiens); assay: Percent reversal of 100 nM IB-MECA-inhibited cAMP accumulation in CHO cells expressing human adenosine A3 receptor at 1 uM; type: functional, cell-based; procedure, shortened: as §3
[9] = molecular target: T4, Adenosine receptor A3; assay: Displacement of [3H]MRE3008-F20 from human adenosine A3 receptor expressed in CHO cells; range 664-738; type: cell-based
[10] = molecular target: T2, Adenosine receptor A2b; assay: Displacement of [3H]-DPCPX from Adenosine A2b receptor expressed in […]; range 7.4-11.3; type: cell-based
[11] = molecular target: T5, Adenosine receptor A1; assay: Displacement of [3H]DPCPX from human adenosine A1 receptor expressed in CHO cells; range 1.72-2.36; type: cell-based
[12] = molecular target: T5, Adenosine receptor A1; assay: Displacement of [3H]DPCPX from human adenosine A1 receptor expressed in CHO cells; range 6.5-8.7; type: cell-based
[13] = molecular target: T1, Adenosine receptor A2a; assay: biochemical
[14] = molecular target: T4, Adenosine receptor A3; assay: Inhibition of cAMP accumulation in CHO cells expressing human adenosine A3 receptor; range 1.1-3.8; type: functional, cell-based
[15] = molecular target: T2, Adenosine receptor A2b; assay: Displacement of [3H]DPCPX from Adenosine A2b receptor expressed in […]; range 19-27; type: cell-based
[16] = molecular target: T3, Adenosine receptor A3 (Homo sapiens); assay: Percent reversal of 100 nM IB-MECA-inhibited cAMP accumulation in CHO cells expressing human adenosine A3 receptor at 1 uM; range 92-102; type: functional, cell-based; procedure, shortened: as §3
[17] = molecular target: T4, Adenosine receptor A3; assay: Displacement of [3H]MRE3008-F20 from human adenosine A3 receptor expressed in CHO cells; range 0.51-0.70; type: cell-based
[18] = molecular target: T2, Adenosine receptor A2b; assay: Displacement of [3H]DPCPX from Adenosine A2b receptor expressed in […]; range 188-320; type: cell-based; procedure, shortened: as §2
[19] = molecular target: T4, Adenosine receptor A3; assay: Inhibition of cAMP accumulation in CHO cells expressing human adenosine A3 receptor; range 2.5-9.3; type: functional, cell-based
[20] = molecular target: T3, Adenosine receptor A3 (Homo sapiens); details: CHO, 1 uM
[21] = molecular target: T2, Adenosine receptor A2b; assay: Displacement of [3H]DPCPX from Adenosine A2b receptor expressed in […]; range 107-210; type: cell-based
[22] = molecular target: T4, Adenosine receptor A3; assay: Displacement of [3H]MRE3008-F20 from human adenosine A3 receptor expressed in CHO cells; range 1.42-1.79; type: cell-based
[23] = molecular target: T1, Adenosine receptor A2a; assay: Displacement of [3H]-SCH- 58261 from human adenosine A2A receptor expressed in CHO cells; range 160-210; type: cell-based
Procedure, shortened: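 CHO membranes expressing human A2A receptor (50 μg protein) in 50 mM Tris HCl, 10 mM MgCl2, pH 7.4, competed against [3H]SCH 58261. At least 6–8 test concentrations were used, with 60 min incubation at 25 °C. Nonspecific binding defined by 50 μM NECA; n=3-6.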

[24] = molecular target: T4, Adenosine receptor A3; assay: Inhibition of cAMP accumulation in CHO cells expressing human adenosine A3 receptor; range 10.8-21.5; type: functional, cell-based
[25] = molecular target: T5, Adenosine receptor A1; assay: Displacement of [3H]DPCPX from human adenosine A1 receptor expressed in CHO cells; range 83-120; type: cell-based
[26] = molecular target: T2, Adenosine receptor A2b; assay: Displacement of [3H]DPCPX from Adenosine A2b receptor expressed in […]; range 55-68; type: cell-based; procedure, shortened: as §2
[27] = molecular target: T3, Adenosine receptor A3 (Homo sapiens); details: CHO, 1 uM; remark: listed apart in the source
[28] = molecular target: T1, Adenosine receptor A2a; assay: Displacement of [3H]-SCH- 58261 from human adenosine A2A receptor expressed in CHO cells; range 85-164; type: cell-based; procedure, shortened: as §1
[29] = molecular target: T4, Adenosine receptor A3; assay: Displacement of [3H]MRE3008-F20 from human adenosine A3 receptor expressed in CHO cells; range 33-48; type: cell-based
[30] = molecular target: T4, Adenosine receptor A3; assay: Inhibition of cAMP accumulation in CHO cells expressing human adenosine A3 receptor; type: functional, cell-based
[31] = molecular target: T4, Adenosine receptor A3; assay: Displacement of [3H]MRE3008-F20 from human adenosine A3 receptor expressed in CHO cells; […]; type: cell-based
[32] = molecular target: T2, Adenosine receptor A2b; assay: Displacement of [3H]DPCPX from Adenosine A2b receptor expressed in […]; range 70-94; type: cell-based

T1 sequence (P29274 whole entry): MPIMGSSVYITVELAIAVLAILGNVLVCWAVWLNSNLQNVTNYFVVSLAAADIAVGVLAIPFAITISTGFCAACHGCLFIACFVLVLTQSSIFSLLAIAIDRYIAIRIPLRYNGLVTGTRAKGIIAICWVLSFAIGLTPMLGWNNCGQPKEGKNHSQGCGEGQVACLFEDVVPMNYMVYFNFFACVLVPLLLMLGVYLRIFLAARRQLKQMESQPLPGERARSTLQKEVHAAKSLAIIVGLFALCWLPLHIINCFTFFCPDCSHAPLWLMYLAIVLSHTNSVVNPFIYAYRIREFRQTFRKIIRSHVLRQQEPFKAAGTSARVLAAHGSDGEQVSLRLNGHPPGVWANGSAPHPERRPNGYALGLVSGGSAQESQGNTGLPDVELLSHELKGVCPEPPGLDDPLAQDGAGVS

Compound: CC(C)=CCn1cc2c(nc(N)n3nc(-c4ccco4)nc23)n1
Ratio [1]: 0.006 | Ki [2]: 0.8 nM | Ratio [3]: 0.014 | Ki [4]: 12 nM | inhibition [5]: 12% | Ki [6]: 811 nM | Ki [7]: 5.42 nM

Compound: CC(C)CCn1cc2c(nc(N)n3nc(-c4ccco4)nc23)n1
inhibition [8]: 14% | Ratio [1]: 0.002 | Ratio [3]: 0.013 | Ki [9]: 700 nM | Ki [10]: 9.1 nM | Ki [11]: 2 nM

Compound: COc1ccc(NC(=O)Nc2nc3ccc(Cl)cc3c3nc(-c4ccco4)nn23)cc1
Ki [12]: 7.6 nM | Ratio [1]: 43 | Ki [13]: 9.4 nM | Ratio [3]: 158 | IC50 [14]: 2 nM | Ki [15]: 22 nM | inhibition [16]: 97%

Further lines, results first:

Ratio [1]: 1710 | Ratio [3]: 408 | Ki [17]: 0.6 nM | Ki [18]: 245 nM | IC50 [19]: 4.8 nM
Compound: CCn1cc2c(nc(NC(=O)Nc3ccc(OC)cc3)n3nc(-c4ccco4)nc23)n1

inhibition [20]: 68% | Ratio [1]: 155 | Ki [21]: 150 nM | Ratio [3]: 93.7 | Ki [22]: 1.6 nM | Ki [23]: 180 nM | IC50 [24]: 14.8 nM
Compound: CCn1cc2c(nc(NC(=O)Nc3cccc(Cl)c3)n3nc(-c4ccco4)nc23)n1

Ki [25]: 100 nM | Ki [26]: 61 nM | Ratio [1]: 2.5 | inhibition [27]: 45% | Ki [28]: 115 nM | Ratio [3]: 1.5 | Ki [29]: 40 nM
Compound: CC(C)CCn1cc2c(nc(NC(=O)Nc3cccc(Cl)c3)n3nc(-c4ccco4)nc23)n1

Ratio [1]: 205 | IC50 [30]: 13.9 nM | Ki [31]: 0.98 nM | Ratio [3]: 82.6 | Ki [32]: 81 nM
Compound: COc1ccc(NC(=O)Nc2nc3nn(CCc4ccccc4)cc3c3nc(-c4ccco4)nn23)cc1
